# Published values of several laboratories.
# Protocols differ between the studies behind these lines.
# DHFR: Dihydrofolate reductase (DHFR, Homo sapiens, UniProt P00374)
# TOP2A: DNA topoisomerase 2-alpha (TOP2A, Homo sapiens, UniProt P11388)
# HTR2C: 5-hydroxytryptamine receptor 2C (HTR2C, Homo sapiens, UniProt P28335)
# FAAH: Fatty-acid amide hydrolase 1 (FAAH, Homo sapiens, UniProt O00519)
# HTR2B: 5-hydroxytryptamine receptor 2B (HTR2B, Homo sapiens, UniProt P41595)
SMILES,target,test,IC50
Cc1ccc(NC(=S)NN=Cc2ccc(N3CCCCC3)cc2)cc1,DHFR,"enzyme activity, inhibitor",28.5 µM
CC(C)c1ccc(CSc2nc(SCc3ccc4sccc4c3)[nH]c(=O)n2)cc1,TOP2A,"enzyme activity, inhibitor",14.2 µM
CC1CCC(C(C)C)C(OC(=O)C=Cc2ccc(O)c(O)c2)C1 (stereo not drawn),DHFR,"enzyme activity, inhibitor, absorbance",0.182 µM
O=C(c1cc(C2CCNC2)[nH]n1)N1CCC(c2cccc(Cl)c2)C1 (stereo not drawn),HTR2C,"calcium signal, antagonist",8.5 µM
Cc1nc(CSc2nc(SCc3ccc(C(F)(F)F)cc3)nc(=O)[nH]2)cs1,TOP2A,"enzyme activity, inhibitor",64.7 µM
O=C(Nc1ccc(-c2ccnc3ccccc23)cc1)C1CCN(S(=O)(=O)c2ccccc2Cl)CC1,FAAH,"enzyme activity, inhibitor, fluorescence",0.0887 µM
O=c1nc(SCc2cc(F)cc(C(F)(F)F)c2)nc(SCc2nc3ccccc3[nH]2)[nH]1,TOP2A,"enzyme activity, inhibitor",31.7 µM
O=C(C=Cc1ccc(O)c(O)c1)OCCc1ccccc1,DHFR,"enzyme activity, inhibitor, absorbance",11.5 µM
Oc1cc(CN2CCN3CCCCC3C2)c2ccccc2c1 (stereo not drawn),HTR2B,"calcium signal, antagonist",0.586 µM
S=C(NN=Cc1ccc(N2CCCCC2)cc1)Nc1ccc(Cl)cc1,DHFR,"enzyme activity, inhibitor",18.4 µM
O=C(C=Cc1ccc(O)c(O)c1)Oc1ccccc1,DHFR,"enzyme activity, inhibitor, absorbance",15.4 µM
O=C1C(N2CCC(c3cn[nH]n3)C2)CCN1c1cccc(Cl)c1 (stereo not drawn),HTR2B,"calcium signal, antagonist",7.25 µM
Cc1cccc(C)c1NC(=S)NN=Cc1ccc(N2CCCCC2)cc1,DHFR,"enzyme activity, inhibitor",18.3 µM
Cc1[nH]c2ccccc2c1C(=O)C(C)N1CCC(c2nccn2C)C1 (stereo not drawn),HTR2C,"calcium signal, antagonist",2.61 µM
O=C(Nc1ccc(-c2cnc3ccccc3c2)cc1)C1CCN(S(=O)(=O)c2ccccc2Cl)CC1,FAAH,"enzyme activity, inhibitor, fluorescence",0.016 µM
S=C(NN=Cc1ccc(N2CCCCC2)cc1)Nc1cccc(Cl)c1Cl,DHFR,"enzyme activity, inhibitor",47.3 µM
Cc1cccc(C(CO)N2CCN(Cc3cc(O)ccc3Cl)CC2)c1 (stereo not drawn),HTR2B,"calcium signal, antagonist",0.691 µM
S=C(NN=Cc1ccc(N2CCCCC2)cc1)Nc1ccccc1,DHFR,"enzyme activity, inhibitor",15.6 µM
Nc1nc(N)c(OCCCOc2ccccc2CCC(=O)O)c(-c2ccc(C(F)(F)F)cc2)n1,DHFR,"enzyme activity, inhibitor",> 5 µM
COc1ccccc1CC1CCN(CC(=O)c2cc(C)[nH]c2C)C1 (stereo not drawn),HTR2C,"calcium signal, antagonist",23 µM
O=[N+]([O-])c1cccc(NC(=S)NN=Cc2ccc(N3CCCCC3)cc2)c1,DHFR,"enzyme activity, inhibitor",13.7 µM
